Data reported in ChEMBL document CHEMBL1817636, “Use of structure-based design to discover a potent, selective, in vivo active phosphodiesterase 10A inhibitor lead series for the treatment of schizophrenia” (J Med Chem, 2011).
Values belong to the molecule of their own block, whether it stands above or below them. Active and inactive are the calls of the source. The calls are words filed in the database; no cut-off is given here.

How the values were obtained:
[1] = Selectivity ratio of IC50 for PDE3A to IC50 for rat PDE10A
[2] = molecular target: T1, cAMP and cAMP-inhibited cGMP 3',5'-cyclic phosphodiesterase 10A (Rattus norvegicus, UniProt Q9QYJ6); assay: Inhibition of recombinant rat PDE10A expressed in Sf9 cells using [3H]cAMP after 30 mins by scintillation proximity assay
T1 sequence (Q9QYJ6 whole entry): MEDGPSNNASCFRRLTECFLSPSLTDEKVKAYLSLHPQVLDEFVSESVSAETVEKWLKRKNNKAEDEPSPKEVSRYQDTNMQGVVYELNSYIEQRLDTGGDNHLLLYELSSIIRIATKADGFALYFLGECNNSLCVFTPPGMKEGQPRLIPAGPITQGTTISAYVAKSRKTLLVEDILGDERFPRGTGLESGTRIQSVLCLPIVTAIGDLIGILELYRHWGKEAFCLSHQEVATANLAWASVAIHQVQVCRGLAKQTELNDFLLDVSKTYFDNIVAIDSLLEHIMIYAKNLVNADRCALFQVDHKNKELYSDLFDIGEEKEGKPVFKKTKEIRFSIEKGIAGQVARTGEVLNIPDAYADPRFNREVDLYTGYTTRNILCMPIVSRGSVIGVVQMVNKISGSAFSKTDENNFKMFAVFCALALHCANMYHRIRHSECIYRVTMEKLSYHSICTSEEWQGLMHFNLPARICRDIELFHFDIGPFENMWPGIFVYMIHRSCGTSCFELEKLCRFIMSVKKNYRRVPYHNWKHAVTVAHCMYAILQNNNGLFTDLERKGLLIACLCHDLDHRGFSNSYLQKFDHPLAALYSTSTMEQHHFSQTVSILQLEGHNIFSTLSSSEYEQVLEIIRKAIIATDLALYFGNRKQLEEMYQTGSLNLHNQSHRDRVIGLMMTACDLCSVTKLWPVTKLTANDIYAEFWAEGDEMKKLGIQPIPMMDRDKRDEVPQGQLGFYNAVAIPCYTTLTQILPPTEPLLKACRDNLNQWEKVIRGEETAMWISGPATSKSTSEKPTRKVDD
Summary of the method: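 Full-length rat PDE10A clone expressed in Sf9 cells; enzyme extracted in Tris/benzamidine/EDTA/sucrose/PMSF lysis buffer, pH 7.5. 30 min at room temperature, stopped with SPA beads, counted after 10–12 h.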

[3] = molecular target: T2, cGMP-inhibited 3',5'-cyclic phosphodiesterase 3A (Homo sapiens, UniProt Q14432); assay: Inhibition of PDE3A
T2 sequence (Q14432 whole entry): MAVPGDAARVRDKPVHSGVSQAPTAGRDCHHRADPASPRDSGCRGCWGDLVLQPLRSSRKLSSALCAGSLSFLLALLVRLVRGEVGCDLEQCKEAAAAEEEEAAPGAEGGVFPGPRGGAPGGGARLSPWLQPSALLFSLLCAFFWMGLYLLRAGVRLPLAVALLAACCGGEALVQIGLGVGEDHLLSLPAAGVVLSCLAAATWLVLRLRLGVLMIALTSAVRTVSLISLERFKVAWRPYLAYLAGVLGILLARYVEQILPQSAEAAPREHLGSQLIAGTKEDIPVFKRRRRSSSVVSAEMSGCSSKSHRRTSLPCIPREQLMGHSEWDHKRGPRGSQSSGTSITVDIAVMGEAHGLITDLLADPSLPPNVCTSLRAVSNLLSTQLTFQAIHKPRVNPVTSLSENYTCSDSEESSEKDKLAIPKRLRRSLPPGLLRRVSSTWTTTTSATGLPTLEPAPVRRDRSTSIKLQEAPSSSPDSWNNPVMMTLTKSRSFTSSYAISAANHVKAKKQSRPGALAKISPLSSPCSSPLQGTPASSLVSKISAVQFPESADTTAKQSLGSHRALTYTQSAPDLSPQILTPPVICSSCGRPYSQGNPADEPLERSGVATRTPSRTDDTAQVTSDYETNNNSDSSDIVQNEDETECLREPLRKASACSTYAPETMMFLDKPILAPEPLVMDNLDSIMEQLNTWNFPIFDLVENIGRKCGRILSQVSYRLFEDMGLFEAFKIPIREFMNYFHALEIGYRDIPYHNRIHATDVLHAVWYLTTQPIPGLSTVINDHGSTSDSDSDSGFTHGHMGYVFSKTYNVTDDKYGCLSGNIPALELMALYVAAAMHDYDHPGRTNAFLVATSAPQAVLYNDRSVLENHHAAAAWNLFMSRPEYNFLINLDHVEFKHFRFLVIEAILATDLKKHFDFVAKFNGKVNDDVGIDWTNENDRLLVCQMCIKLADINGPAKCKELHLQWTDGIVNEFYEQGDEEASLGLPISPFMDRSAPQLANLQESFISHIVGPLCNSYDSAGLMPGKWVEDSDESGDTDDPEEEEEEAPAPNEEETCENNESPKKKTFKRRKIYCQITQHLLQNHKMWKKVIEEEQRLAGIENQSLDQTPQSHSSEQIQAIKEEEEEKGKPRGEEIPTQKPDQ

Mus musculus [4] = assay: Antipsychotic activity in CD1 mouse assessed as increase in brain cGMP levels at 32 mg/kg, sc measured after 60 mins post dosing relative to control; type: functional; settings: route subcutaneous
[5] = Intrinsic clearance in human liver microsomes; type: ADME, Microsome
human MDR [6] = assay: Apparent permeability across apical to basolateral side in dog MDCK cells expressing human MDR; type: ADME, cell-based, Canis lupus familiaris; settings: MDCK-MDR1
Mus musculus [7] = assay: Antipsychotic activity in CD1 mouse assessed as increase in brain cGMP levels at 5.6 mg/kg, sc measured after 60 mins post dosing relative to control; type: functional; settings: route subcutaneous
Mus musculus [8] = assay: Antipsychotic activity in CD1 mouse assessed as increase in brain cGMP levels at 32 mg/kg, sc measured after 15 mins post dosing relative to control; type: functional; settings: route subcutaneous
Mus musculus [9] = assay: Antipsychotic activity in CD1 mouse assessed as increase in brain cGMP levels at 32 mg/kg, sc measured after 30 mins post dosing relative to control; type: functional; settings: route subcutaneous
[10] = molecular target: T2, cGMP-inhibited 3',5'-cyclic phosphodiesterase 3A; assay: Inhibition of PDE3A at 1 uM
[11] = Selectivity ratio IC50 for PDE8A to IC50 for rat PDE10A
[12] = Selectivity ratio IC50 for PDE5A to IC50 for rat PDE10A
[13] = Selectivity ratio IC50 for PDE9A to IC50 for rat PDE10A
[14] = Selectivity ratio IC50 for PDE2A to IC50 for rat PDE10A
[15] = Selectivity ratio IC50 for PDE6A to IC50 for rat PDE10A
[16] = Selectivity ratio IC50 for PDE4D to IC50 for rat PDE10A
[17] = Selectivity ratio IC50 for PDE1A to IC50 for rat PDE10A
[18] = Selectivity ratio IC50 for PDE11A to IC50 for rat PDE10A
[19] = Selectivity ratio IC50 for PDE7A to IC50 for rat PDE10A
human MDR [20] = assay: Efflux ratio of permeability from basolateral to apical side over apical to basolateral side in dog MDCK cells expressing human MDR; type: ADME, cell-based, Canis lupus familiaris; settings: MDCK-MDR1
Mus musculus [21] = assay: Antipsychotic activity in sc dosed PDE10A-positive DBA1LAC/J mouse assessed as inhibition of conditioned avoidance response administered 30 mins prior testing; type: functional
Mus musculus [22] = assay: Antipsychotic activity in sc dosed PDE10A-knock out DBA1LAC/J mouse assessed as inhibition of conditioned avoidance response administered 30 mins prior testing; type: functional
Mus musculus [23] = assay: Antipsychotic activity in CD1 mouse assessed as increase in striatal cGMP levels at 5.6 mg/kg, sc measured after 60 mins; type: functional, organism-based; set-up: dose 5.6 mg/kg
[24] = Intrinsic clearance in rat liver microsomes; type: ADME, Microsome

Ratio IC50 [1]: < 0.1
IC50 [2]: 1040 nM
IC50 [3]: 98 nM
Compound: CCCOc1cc2c(N3CCCC(c4ccccc4)C3)ncnc2cc1OC (stereo not drawn)

IC50 [2]: > 3200 nM
Compound: COc1cc2ncnc(N3CCCC(c4ccccc4)C3)c2cc1OCc1ccc2ccccc2n1 (stereo not drawn)

Ratio IC50 [1]: < 0.1
Compound: COc1cc2ncnc(N3CCCC(c4ccccc4)C3)c2cc1OC (stereo not drawn) [listing 1 of 2 here]

IC50 [2]: > 3200 nM
Compound: COc1cc2ncnc(N3CCCC(c4ccccc4)C3)c2cc1OCc1ccccn1 (stereo not drawn)

IC50 [2]: 146 nM
Compound: COc1cc2ncnc(N3CCCC(c4ccccc4)C3)c2cc1OC (racemic)

Ratio IC50 [1]: > 5
Compound: COc1cc2ncnc(N3CCCC(c4ccccc4)C3)c2cc1OCCc1ccccn1 (racemic)

IC50 [2]: 14 nM
CLint scaled [5]: 178 mL/min/kg
Papp A→B (human MDR [6]): 19 ×10⁻⁶ cm/s
Compound: COc1cc2ncnc(N(C)C)c2cc1OCCc1ccc2ccccc2n1
Activity (Mus musculus [4]): 268%
Activity (Mus musculus [7]): 34%

IC50 [2]: 12 nM
CLint scaled [5]: 93 mL/min/kg
Papp A→B (human MDR [6]): 18 ×10⁻⁶ cm/s
Compound: COc1cc2ncn(C)c(=O)c2cc1OCCc1ccc2ccccc2n1
Activity (Mus musculus [8]): 129%
Activity (Mus musculus [9]): 79%

inhibition [10]: 32%
Compound: COc1cc2ncnc(N3CCCC(c4ccccc4)C3)c2cc1OCCc1ccccn1 (stereo not drawn)

IC50 [2]: 1660 nM
Compound: COc1cc2ncnc(N3CCCC(c4ccccc4)C3)c2cc1OCCc1ccccc1 (stereo not drawn)

IC50 [2]: > 3200 nM
Compound: COc1cc2ncnc(N3CCCC(c4ccccc4)C3)c2cc1OCc1ccncc1 (stereo not drawn)

IC50 [2]: 2340 nM
Compound: COc1cc2ncnc(N3CCCC(c4ccccc4)C3)c2cc1OCCc1cccnc1 (stereo not drawn)

IC50 [2]: 809 nM
Compound: c1ccc2nc(CCOc3ccc4ccncc4c3)ccc2c1

IC50 [2]: > 3200 nM
Compound: COc1cc2ncnc(N3CCCC(c4ccccc4)C3)c2cc1OCCc1ccncc1 (stereo not drawn)

IC50 [2]: > 3200 nM
Compound: COc1cc2ncnc(N3CCCC(c4ccccc4)C3)c2cc1OCc1cccnc1 (stereo not drawn)

Ratio IC50 [11]: > 100
Ratio IC50 [12]: > 100
Ratio IC50 [1]: > 100
Ratio IC50 [13]: > 100
Ratio IC50 [14]: > 100
Ratio IC50 [15]: > 100
Ratio IC50 [16]: > 100
CLint scaled [5]: > 19 mL/min/kg
Ratio IC50 [17]: > 100
Ratio IC50 [18]: > 100
Ratio IC50 [19]: > 100
efflux ratio (human MDR [20]): > 10
Compound: COc1cc2ncnc(N3CCCC(c4ccccc4)C3)c2cc1OCCc1ccc2ccccc2n1 (stereo not drawn)

CLint scaled [5]: 13 mL/min/kg
IC50 [3]: 8.5 nM
efflux ratio (human MDR [20]): 0.7
Compound: COc1cc2ncnc(N3CCCC(c4ccccc4)C3)c2cc1OC (stereo not drawn) [listing 2 of 2 here]

IC50 [2]: 5 nM
CLint scaled [5]: < 8 mL/min/kg
Papp A→B (human MDR [6]): 0.4 ×10⁻⁶ cm/s
Compound: COc1cc2ncnc(-c3cccnc3)c2cc1OCCc1ccc2ccccc2n1
ED50 (Mus musculus [21]): 3.18 mg/kg
Activity (Mus musculus [7]): 79%
ED50 (Mus musculus [22]): > 5.8 mg/kg

inhibition [10]: 11%
IC50 [2]: 10 nM
Compound: COc1cc2ncnc(N3CCCC(c4ccccc4)C3)c2cc1OCCCc1nc2ccccc2n1C (stereo not drawn)

inhibition [10]: 51%
CLint scaled [5]: < 7 mL/min/kg
Papp A→B (human MDR [6]): 3 ×10⁻⁶ cm/s
CLint scaled [24]: 183 mL/min/kg
Compound: COc1cc2cncnc2cc1OCCc1ccc2ccccc2n1
Activity (Mus musculus [23]): inactive
